Laboratory results reported in ChEMBL document CHEMBL1143369, “Guanidine and 2-aminoimidazoline aromatic derivatives as alpha2-adrenoceptor ligands: searching for structure-activity relationships” (J Med Chem, 2009).
Calls of active or inactive are those of the source. No cut-off for these calls is given here.

Experiments:
[1] = molecular target: T1, Adrenergic receptor alpha-2 (Homo sapiens, UniProt P08913+P18825+P18089); test: Agonist activity at alpha2 adrenoceptor in human cortical membrane after 2 hrs by [35S]GTPgammaS binding assay; type: functional, cell membranes
T1 sequence (P08913 whole entry): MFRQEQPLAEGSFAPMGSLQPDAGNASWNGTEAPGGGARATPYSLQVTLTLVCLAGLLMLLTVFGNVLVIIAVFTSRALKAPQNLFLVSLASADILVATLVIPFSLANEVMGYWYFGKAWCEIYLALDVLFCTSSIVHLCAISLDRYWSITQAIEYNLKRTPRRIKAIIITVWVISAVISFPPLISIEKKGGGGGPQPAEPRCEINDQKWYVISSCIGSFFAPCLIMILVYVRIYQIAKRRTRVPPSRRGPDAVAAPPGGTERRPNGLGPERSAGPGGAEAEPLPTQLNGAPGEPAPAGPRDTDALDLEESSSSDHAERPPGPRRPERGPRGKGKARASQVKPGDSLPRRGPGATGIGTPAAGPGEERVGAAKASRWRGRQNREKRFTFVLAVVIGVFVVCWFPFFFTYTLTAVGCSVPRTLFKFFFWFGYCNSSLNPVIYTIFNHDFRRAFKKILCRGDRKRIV
T1 sequence (P18825 whole entry): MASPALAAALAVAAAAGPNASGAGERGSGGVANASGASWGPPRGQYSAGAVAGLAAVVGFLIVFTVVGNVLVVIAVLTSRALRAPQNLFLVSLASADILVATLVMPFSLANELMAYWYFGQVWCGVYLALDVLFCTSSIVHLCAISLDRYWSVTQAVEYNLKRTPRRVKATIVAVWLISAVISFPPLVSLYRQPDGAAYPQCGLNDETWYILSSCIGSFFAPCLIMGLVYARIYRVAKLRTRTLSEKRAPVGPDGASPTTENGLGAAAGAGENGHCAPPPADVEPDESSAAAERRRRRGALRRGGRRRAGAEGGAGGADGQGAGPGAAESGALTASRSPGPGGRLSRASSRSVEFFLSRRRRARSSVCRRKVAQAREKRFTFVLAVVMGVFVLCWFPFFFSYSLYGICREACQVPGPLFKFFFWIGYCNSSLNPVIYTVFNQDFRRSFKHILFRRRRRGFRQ
T1 sequence (P18089 whole entry): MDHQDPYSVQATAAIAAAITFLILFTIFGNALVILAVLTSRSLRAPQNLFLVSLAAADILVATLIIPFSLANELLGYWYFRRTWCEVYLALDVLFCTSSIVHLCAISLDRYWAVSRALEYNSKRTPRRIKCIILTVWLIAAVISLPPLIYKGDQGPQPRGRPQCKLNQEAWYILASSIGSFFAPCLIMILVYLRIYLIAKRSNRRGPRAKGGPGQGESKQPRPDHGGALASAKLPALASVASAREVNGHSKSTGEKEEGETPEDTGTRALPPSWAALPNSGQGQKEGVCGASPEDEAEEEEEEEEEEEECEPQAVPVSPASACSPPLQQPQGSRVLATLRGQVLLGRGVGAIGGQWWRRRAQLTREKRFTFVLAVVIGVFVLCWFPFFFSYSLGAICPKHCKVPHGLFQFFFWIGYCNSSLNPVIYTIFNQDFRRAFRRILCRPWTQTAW

[2] = molecular target: T2, Adrenergic receptor alpha-2 (Homo sapiens) (UniProt P08913+P18825+P18089); test: Intrinsic activity at alpha2 adrenoceptor in human cortical membrane at 0.0001 to 1000 uM after 2 hrs by [35S]GTPgammaS binding assay relative to UK-14304; type: functional, cell membranes
Method in brief: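 Human postmortem PFC membranes (40 µg protein) incubated 2 h at 30 °C with 0.5 nM [35S]GTPγS in buffer of EGTA, MgCl2, 100 mM NaCl, GDP and Tris-HCl pH 7.4. Compound tested at 8 concentrations (10^-10 to 10^-3 M). Bound label collected by GF/C filtration.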

[3] = molecular target: T1, Adrenergic receptor alpha-2; test: Displacement of [3H]RX821002 from alpha2 adrenoceptor in human prefrontal cortex neural membrane after 30 mins by liquid scintillation spectrometry; type: tissue-based
[4] = molecular target: T2, Adrenergic receptor alpha-2 (Homo sapiens); test: Antagonist activity at alpha2 adrenoceptor in human prefrontal cortex neural membrane at 10 uM assessed as rightwards shift in UK-14304 EC50 by [35S]GTPgammaS binding assay; type: functional, tissue-based
Method in brief: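 Human postmortem prefrontal cortex P2 membranes (40 µg protein) incubated 120 min at 30 °C with shaking in 0.5 nM [35S]GTPγS, 1 mM EGTA, 3 mM MgCl2, 100 mM NaCl, GDP, Tris-HCl pH 7.4. Nonspecific binding with 10 µM unlabeled GTPγS.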

[5] = system: Rattus norvegicus; test: Antidepressant activity in Sprague-Dawley rat assessed as increase in extracellular noradrenaline level in prefrontal cortex at 100 uM administered locally by microdialysis measured after every 70 mins by HPLC; type: functional
Method in brief: (§1)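 Male Sprague-Dawley rats (250-300 g), freely moving, with a PFC probe implanted under chloral hydrate 20-24 h earlier. Perfused with aCSF pH 7.4 at 1 µL/min. Drug dissolved in aCSF and reverse-dialysed for 70 min at each step of 1, 10 and 100 µM. Dialysate sampled every 35 min, NA measured by HPLC with amperometric detection at +650 mV. Values are % of mean of 3 basal samples, ANOVA versus aCSF controls.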

[6] = system: Rattus norvegicus; test: Antidepressant activity in Sprague-Dawley rat assessed as increase in extracellular noradrenaline level in prefrontal cortex at 10 mg/kg, ip […] by HPLC; type: functional; details: route intraperitoneal
[7] = system: Rattus norvegicus; test: Antidepressant activity in Sprague-Dawley rat assessed as increase in extracellular noradrenaline level in prefrontal cortex at 1 to 100 uM administered locally by microdialysis measured after every 70 mins by HPLC; type: functional; method in brief: as §1
[8] = system: Rattus norvegicus; test: Antidepressant activity in Sprague-Dawley rat assessed as increase in extracellular noradrenaline level in prefrontal cortex at 1 uM administered locally by microdialysis measured after every 70 mins by HPLC; type: functional, organism-based; method in brief: as §1

Structure (SMILES) | EC50 [1] [µM] | Emax [2] [%] | pKi [3] | Activity [4] | Emax [5] [%] | Activity [6] [%] | Emax [7] [%] | Activity [8]
CCC(CC)c1ccc(NC(=N)N)cc1 | 38.7 | 89 | – | – | – | – | – | –
CCNc1ccc(NC(=N)N)cc1 | – | – | 6.58 | Active | 304 | 161 | – | –
CNc1ccc(NC2=NCCN2)cc1 | 61.4 | 98 | 7.27 | – | – | – | – | –
CCN(C)c1ccc(NC(=N)N)cc1 | 16.2 | 92 | 7.12 | – | – | – | – | –
CNc1ccc(NC(=N)N)cc1 | 82.3 | 87 | 6.95 | – | – | – | – | –
CCN(C)c1ccc(NC2=NCCN2)cc1 | 1.9 | 103 | 7.38 | – | – | – | – | –
CCNc1ccc(NC2=NCCN2)cc1 | 59.3 | 95 | 6.75 | – | – | – | – | –
COC1(C2=NCCN2)COc2ccccc2O1 (centres undefined) | – | – | 9.04 | – | – | – | 290 | Active
